According to ChEMBL document CHEMBL5108071, “Potent and Specific Activators for Mitochondrial Sirtuins Sirt3 and Sirt5” (J Med Chem, 2022):
Calls of active or inactive are those of the source. The calls are words filed in the database; no cut-off is given here.

Assays:
[1] = target: T1, NAD-dependent protein deacetylase sirtuin-3, mitochondrial (Homo sapiens) (UniProt Q9NTG7); assay: Activation of N-terminal his-tagged human SIRT3 (114 to 380 residues) expressed in Escherichia coli using ACS2-acK642 as substrate in presence of NAD+; settings: filed as activator
T1 sequence (whole entry): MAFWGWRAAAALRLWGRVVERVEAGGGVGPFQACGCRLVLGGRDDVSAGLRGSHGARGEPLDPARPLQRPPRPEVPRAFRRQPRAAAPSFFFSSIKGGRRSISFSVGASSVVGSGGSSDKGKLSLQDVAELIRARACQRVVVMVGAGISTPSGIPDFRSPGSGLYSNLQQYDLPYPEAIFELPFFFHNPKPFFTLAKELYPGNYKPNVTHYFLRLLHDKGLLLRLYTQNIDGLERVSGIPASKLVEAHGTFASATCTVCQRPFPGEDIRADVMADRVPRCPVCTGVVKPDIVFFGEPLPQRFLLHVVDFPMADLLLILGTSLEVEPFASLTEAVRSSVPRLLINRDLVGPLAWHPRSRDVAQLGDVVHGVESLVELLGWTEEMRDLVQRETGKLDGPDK
Method in brief: (§1)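 Coupled continuous enzymatic assay (nicotinamidase/GDH-linked): 1.5 µM purified Sirt3 with 50 µM ACS2-acK642 peptide and 100 µM NAD+, compound at 10 µM, 100 µM or titrated, 5% DMSO final; fold deacetylation versus no-compound control.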

[2] = target: T1, NAD-dependent protein deacetylase sirtuin-3, mitochondrial (Homo sapiens); assay: Activation of N-terminal his-tagged human SIRT3 (114 to 380 residues) expressed in Escherichia coli at 100 uM using ACS2-acK642 as substrate in presence of NAD+ by Mass spectrometry assay relative to control; settings: filed as activator
Method in brief: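 Mass-spectrometric deacetylation assay using coupled-assay components (1.5 µM Sirt3, 50 µM peptide, 100 µM NAD+, compound 100 µM) in 50 mM Na-phosphate pH 7.8 plus 0.05 µg/µL PNCA to remove nicotinamide; product and substrate peptides quantified.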

[3] = target: T1, NAD-dependent protein deacetylase sirtuin-3, mitochondrial (Homo sapiens); assay: Activation of SIRT3 in human MDA-MB-231 cells assessed as increase in GDH activity at 50 uM incubated for 4 hrs […]; assay type: cell-based; settings: filed as activator
Method in brief: (§2)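 MDA-MB-231 cells given 50 µM compound for 4 h, or 4 h then re-dosed for a further 4 h; 10^6 cells lysed, supernatant mixed with glutamate/developer mix, 3 min at 37 °C, absorbance 450 nm, buffer blank subtracted; means ± SD, Student's t-test.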

[4] = target: T2, NAD-dependent protein deacetylase sirtuin-2 (Homo sapiens) (UniProt Q8IXJ6); assay: Activation of N-terminal SUMO-tagged human SIRT2 (43 to 356 residues) expressed in Escherichia coli assessed as deacetylation of substrate at 100 uM using acetylated alpha tubulin-K2 as substrate in presence of NAD+; settings: filed as activator
T2 sequence (whole entry): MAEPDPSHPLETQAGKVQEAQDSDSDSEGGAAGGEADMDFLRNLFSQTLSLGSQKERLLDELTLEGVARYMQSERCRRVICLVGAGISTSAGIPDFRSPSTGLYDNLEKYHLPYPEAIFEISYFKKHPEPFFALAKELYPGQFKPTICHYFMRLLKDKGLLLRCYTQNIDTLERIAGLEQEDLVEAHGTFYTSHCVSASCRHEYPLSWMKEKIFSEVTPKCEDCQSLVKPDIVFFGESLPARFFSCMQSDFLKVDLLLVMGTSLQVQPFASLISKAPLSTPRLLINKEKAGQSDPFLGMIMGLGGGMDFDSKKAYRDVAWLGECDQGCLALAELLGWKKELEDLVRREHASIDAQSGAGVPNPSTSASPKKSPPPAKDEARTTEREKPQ
Method in brief: (§3)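 Coupled enzymatic deacylation assay (nicotinamidase/GDH-coupled, continuous): 1.5 μM recombinant Sirtuin (expressed in E. coli, Ni-NTA purified, tag removed, size-exclusion purified) with 50 μM substrate peptide and 100 μM NAD+, without or with 10 μM or 100 μM 1,4-DHP, 5% final DMSO. Activity expressed relative to no-compound control.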

[5] = target: NAD-dependent protein deacylase sirtuin-5, mitochondrial (Homo sapiens) (UniProt Q9NXA8); assay: Activation of N-terminal his-tagged human SIRT5 (34 to 302 residues) expressed in Escherichia coli assessed as fold activation at more than 200 uM using CPS1-succ537 as substrate in presence of NAD+; settings: filed as activator
Method in brief: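 Sirt5 desuccinylation measured by coupled enzymatic assay: 1.5 µM enzyme, 50 µM CPS1-succK537 peptide, 100 µM NAD+, 5% DMSO final; compound titrated; fold activation relative to untreated reaction.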
Target sequence in this assay (Q9NXA8 37-310 limits assumed): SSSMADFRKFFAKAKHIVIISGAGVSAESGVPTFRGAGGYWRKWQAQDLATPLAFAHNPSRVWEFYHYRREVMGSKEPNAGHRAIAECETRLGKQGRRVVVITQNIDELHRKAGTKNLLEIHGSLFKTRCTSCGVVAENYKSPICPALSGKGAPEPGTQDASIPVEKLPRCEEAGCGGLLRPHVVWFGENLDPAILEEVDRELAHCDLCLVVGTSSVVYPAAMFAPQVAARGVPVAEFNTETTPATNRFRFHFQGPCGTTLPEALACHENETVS

[6] = target: T1, NAD-dependent protein deacetylase sirtuin-3, mitochondrial (Homo sapiens); assay: Activation of N-terminal his-tagged human SIRT3 (114 to 380 residues) expressed in Escherichia coli assessed as fold activation at 10 to 100 uM using ACS2-acK642 as substrate in presence of NAD+; settings: filed as activator, dose 10-100 µM; method in brief: as §1
[7] = target: T3, NAD-dependent protein deacetylase sirtuin-3 (Mus musculus) (UniProt Q8R104); assay: Activation of SIRT3 in mouse MEF cells assessed as fold increase in mitochondrial mass at 25 uM incubated for 24 hrs by MT-DR staining based FACS assay; assay type: cell-based; settings: filed as activator
T3 sequence (whole entry): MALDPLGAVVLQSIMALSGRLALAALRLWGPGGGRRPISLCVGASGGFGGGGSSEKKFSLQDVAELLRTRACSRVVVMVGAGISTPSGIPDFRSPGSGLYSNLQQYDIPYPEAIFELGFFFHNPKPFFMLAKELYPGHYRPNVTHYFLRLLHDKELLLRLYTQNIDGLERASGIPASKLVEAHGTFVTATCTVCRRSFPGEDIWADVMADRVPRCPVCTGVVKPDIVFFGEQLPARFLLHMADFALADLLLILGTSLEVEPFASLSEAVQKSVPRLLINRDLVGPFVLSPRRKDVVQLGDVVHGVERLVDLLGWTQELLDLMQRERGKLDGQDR
Method in brief: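 Wild-type and Sirt3 knock-out MEFs exposed to 25 µM compound for 24 h, then stained with 10 nM MitoTracker Deep Red for 30 min at 37 °C; mitochondrial mass by FACS; mean ± SD, n = 2.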

[8] = target: T4, NAD-dependent protein deacetylase sirtuin-1 (Homo sapiens) (UniProt Q96EB6); assay: Activation of N-terminal his-tagged human SIRT1 expressed in Escherichia coli assessed as fold activation at 10 to 100 uM using p53-acK381 as substrate in presence of NAD+; settings: filed as activator, dose 10-100 µM; method in brief: as §3
T4 sequence (whole entry): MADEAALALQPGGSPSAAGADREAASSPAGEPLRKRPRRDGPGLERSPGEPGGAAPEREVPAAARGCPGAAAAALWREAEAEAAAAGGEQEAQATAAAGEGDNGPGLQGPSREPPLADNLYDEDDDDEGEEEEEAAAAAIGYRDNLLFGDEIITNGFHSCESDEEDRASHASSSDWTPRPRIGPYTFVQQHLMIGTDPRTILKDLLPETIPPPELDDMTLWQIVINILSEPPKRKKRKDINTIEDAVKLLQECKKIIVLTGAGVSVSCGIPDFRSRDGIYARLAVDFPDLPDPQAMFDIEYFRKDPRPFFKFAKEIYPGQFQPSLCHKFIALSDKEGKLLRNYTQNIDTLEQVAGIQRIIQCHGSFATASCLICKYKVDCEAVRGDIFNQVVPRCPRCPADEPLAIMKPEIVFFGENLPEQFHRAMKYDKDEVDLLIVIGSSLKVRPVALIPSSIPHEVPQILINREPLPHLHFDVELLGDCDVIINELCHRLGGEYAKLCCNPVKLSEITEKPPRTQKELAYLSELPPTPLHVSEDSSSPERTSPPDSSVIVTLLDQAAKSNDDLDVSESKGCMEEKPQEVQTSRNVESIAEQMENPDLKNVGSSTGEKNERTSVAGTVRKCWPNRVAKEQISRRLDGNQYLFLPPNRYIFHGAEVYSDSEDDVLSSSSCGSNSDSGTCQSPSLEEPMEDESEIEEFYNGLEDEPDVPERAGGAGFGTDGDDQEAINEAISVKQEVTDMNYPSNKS

[9] = target: T1, NAD-dependent protein deacetylase sirtuin-3, mitochondrial (Homo sapiens); assay: Activation of STAT3 protein level in human MDA-MB-231 cells assessed as STAT3 protein expression incubated for 24 hrs by Western blotting; assay type: cell-based; settings: filed as activator
[10] = target: T1, NAD-dependent protein deacetylase sirtuin-3, mitochondrial (Homo sapiens); assay: Activation of SIRT3 in human MDA-MB-231 cells assessed as decrease in MnSOD-Lys68 acetylation level at 50 uM incubated for 16 hrs by Western blot analysis assay; assay type: cell-based; settings: filed as activator
Method in brief: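 MDA-MB-231 cells (wild-type and Sirt3-knockdown) treated with 50 µM; 50 µg whole-cell lysate protein run on SDS-PAGE, blotted to PVDF, probed with anti-MnSOD-acK68 and anti-MnSOD, ECL detection; each blot done in triplicate.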

[11] = target: T1, NAD-dependent protein deacetylase sirtuin-3, mitochondrial (Homo sapiens); assay: Activation of N-terminal his-tagged human SIRT3 (114 to 380 residues) expressed in Escherichia coli assessed as fold activation at 100 uM using ACS2-acK642 as substrate in presence of NAD+; settings: filed as activator; method in brief: as §1
[12] = target: T1, NAD-dependent protein deacetylase sirtuin-3, mitochondrial (Homo sapiens); assay: Activation of SIRT3 in human MDA-MB-231 cells assessed as increase in GDH activity at 50 uM incubated for 8 hrs […]; assay type: cell-based; settings: filed as activator; method in brief: as §2
[13] = target: T1, NAD-dependent protein deacetylase sirtuin-3, mitochondrial (Homo sapiens); assay: Activation of SIRT3 in human MDA-MB-231 cells assessed as increase in FdL deacetylation activity at 50 to 100 uM incubated for 3 hrs; assay type: cell-based; settings: filed as activator, dose 50-100 µM
Method in brief: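 MDA-MB-231 cells (RPMI 1640, 10% FBS, 37 °C, 5% CO2) treated 3 h at 50 or 100 µM; 40 µg mitochondrial extract incubated with Fluor de Lys substrate 40 min 37 °C, then developer 10 min; fluorescence ex 360/em 460 nm, buffer background subtracted.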

[14] = target: NAD-dependent protein deacylase sirtuin-5, mitochondrial (Homo sapiens) (UniProt Q9NXA8); assay: Activation of SIRT5 in human CAPAN-1 cells assessed as decrease in GOT1 acetylation at 20 uM incubated for 24 hrs by Western blot analysis; settings: filed as activator
Target sequence in this assay (Q9NXA8 whole entry, looked up, the tested form may be a part): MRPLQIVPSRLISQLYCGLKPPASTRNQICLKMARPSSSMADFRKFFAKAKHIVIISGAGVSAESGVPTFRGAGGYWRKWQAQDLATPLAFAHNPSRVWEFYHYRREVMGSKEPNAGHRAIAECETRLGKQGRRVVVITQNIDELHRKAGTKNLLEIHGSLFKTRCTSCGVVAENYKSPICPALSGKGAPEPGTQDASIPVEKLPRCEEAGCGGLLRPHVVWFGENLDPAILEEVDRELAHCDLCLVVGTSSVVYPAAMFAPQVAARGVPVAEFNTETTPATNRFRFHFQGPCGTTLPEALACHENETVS

[15] = target: NAD-dependent protein deacylase sirtuin-5, mitochondrial (Homo sapiens) (UniProt Q9NXA8); assay: Activation of SIRT5 in human S2-013 cells assessed as decrease in GOT1 acetylation at 20 uM incubated for 24 hrs by Western blot analysis; settings: filed as activator
Target sequence in this assay (Q9NXA8 whole entry, looked up, the tested form may be a part): as above

[16] = target: NAD-dependent protein deacylase sirtuin-5, mitochondrial (Homo sapiens) (UniProt Q9NXA8); assay: Activation of N-terminal his-tagged human SIRT5 (34 to 302 residues) expressed in Escherichia coli assessed as fold activation at 100 uM using CPS1-succ537 as substrate in presence of NAD+; settings: filed as activator; method in brief: as §3
Target sequence in this assay (Q9NXA8 37-310 limits assumed): as the sequence (Q9NXA8 37-310 limits assumed) above

[17] = target: NAD-dependent protein deacylase sirtuin-5, mitochondrial (Homo sapiens) (UniProt Q9NXA8); assay: Activation of human recombinant SIRT5 assessed as decrease in PDHA1-succinylation at 100 uM by Western blot analysis; settings: filed as activator
Target sequence in this assay (Q9NXA8 whole entry, looked up, the tested form may be a part): as the sequence (Q9NXA8 whole entry, looked up, the tested form may be a part) above

[18] = target: NAD-dependent protein deacylase sirtuin-5, mitochondrial (Homo sapiens) (UniProt Q9NXA8); assay: Activation of N-terminal his-tagged human SIRT5 (34 to 302 residues) expressed in Escherichia coli assessed as fold activation at 10 uM using CPS1-succ537 as substrate in presence of NAD+; settings: filed as activator; method in brief: as §3
Target sequence in this assay (Q9NXA8 37-310 limits assumed): as the sequence (Q9NXA8 37-310 limits assumed) above

`CCOC(=O)C1=CN(C(=O)c2cc(OC)c(OC)c(OC)c2)C=C(C(=O)OCC)C1c1ccccc1` was tested. Which Activity [1] did it give?
The Activity was “Active”.

What about the Activity [2] of the same molecule?
Its Activity is 400%.

And the Activity [3]?
The Activity was “Active”.

And the Activity [4]?
The Activity was “Active”.

What about the fold change (FC) [5] of the same molecule?
Its fold change (FC) is 5.

And the fold change (FC) [6]?
The fold change (FC) was 5.

`CCOC(=O)C1=CN(Cc2ccccc2)C=C(C(=O)OCC)C1c1cnc2ccccc2c1` was tested. Which Activity [7] did it give?
The Activity was “Active”.

What about the fold change (FC) [8] of the same molecule?
Its fold change (FC) is 1.5.

What does the source list for `CCOC(=O)C1=CN(C(=O)c2ccccc2)C=C(C(=O)OCC)C1c1ccccc1`?
Activity [2]: 300%; Activity [9]: Active; Activity [10]: Active; fold change (FC) [11]: 3.5; Activity [12]: Active; fold change (FC) [8]: 1.5; Activity [13]: Active

What does the source list for `CCOC(=O)C1=CN(C(=O)c2ccccc2)C=C(C(=O)OCC)C1c1cccc(Cl)c1`?
Activity [14]: Active; Activity [15]: Active; fold change (FC) [16]: 2; Activity [17]: Active; fold change (FC) [18]: 1.2
